Most compounds without a hit are left out; they make up all but 5.3% or so of the library.
Rev-RRE block: HIV-1 Rev-RRE binding inhibitors, primary screen, biochemical, FRET, protein-RNA interaction; P05866; Rev peptide-RRE RNA binding; inhibition, % at 8 µM; actives 0.79% (n = 97,000);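 active = inhibition above the screen-wide mean plus 3 SD, cut at about 35% in these data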;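 also: 0% = median DMSO wells and 100% = median Neomycin B control wells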
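Test system: Cy5-tagged RRE RNA duplex with fluorescein-tagged Rev peptide | Read-out: % inhibition of FRET ratio versus controls | Probe or stimulus: Labelled Rev peptide | Incubation: 5 min RNA-compound premix plus 15 min binding step, 25 °C | Technique: FRET fluorescence readout | Benchmarks: DMSO low control, neomycin B high control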
Cav3 T inh: Cav3.2 calcium influx blockers – cell-based, Fluo-4 calcium fluorescence, FDSS, MLSMR library, primary screen. Voltage-dependent T-type calcium channel subunit alpha-1H (Homo sapiens), O95180. Cav3.2-expressing cells; active compounds read low. B-score at 10 µM. actives 4% (n = 100,000);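 active = single-dose well whose peak fluorescence ratio is a statistical outlier from its plate by either plate-standardised score or position-corrected B-score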
EphB4 ephrin blk: EphB4-ephrin-B2 interaction antagonists, primary screen, biochemical, TNYL-RAW peptide probe, fluorescence polarization; actives 0.15% (n = 97,000); EphB4 LBD / TNYL-RAW-Alexa532 peptide; inhibition, % at 7 µM; AID 720, 2007;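 active = inhibition above the screen-wide mean inhibition plus 3 SD, cut at about 15% in these data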;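 also: 0% = DMSO wells and 100% = excess unlabeled TNYL-RAW peptide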
FAK inh: FAK kinase inhibitors, primary screen, biochemical | Focal adhesion kinase 1 (Homo sapiens), Q05397 | inhibition, %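 (tested at 7 µM)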 | actives 0.84% (n = 97,000) | biochemical FAK kinase activity assay; in the data active = inhibition above about 19%;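 also: 0% = DMSO and 100% = reference compound high control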
Target sequence (Q05397 whole entry, looked up): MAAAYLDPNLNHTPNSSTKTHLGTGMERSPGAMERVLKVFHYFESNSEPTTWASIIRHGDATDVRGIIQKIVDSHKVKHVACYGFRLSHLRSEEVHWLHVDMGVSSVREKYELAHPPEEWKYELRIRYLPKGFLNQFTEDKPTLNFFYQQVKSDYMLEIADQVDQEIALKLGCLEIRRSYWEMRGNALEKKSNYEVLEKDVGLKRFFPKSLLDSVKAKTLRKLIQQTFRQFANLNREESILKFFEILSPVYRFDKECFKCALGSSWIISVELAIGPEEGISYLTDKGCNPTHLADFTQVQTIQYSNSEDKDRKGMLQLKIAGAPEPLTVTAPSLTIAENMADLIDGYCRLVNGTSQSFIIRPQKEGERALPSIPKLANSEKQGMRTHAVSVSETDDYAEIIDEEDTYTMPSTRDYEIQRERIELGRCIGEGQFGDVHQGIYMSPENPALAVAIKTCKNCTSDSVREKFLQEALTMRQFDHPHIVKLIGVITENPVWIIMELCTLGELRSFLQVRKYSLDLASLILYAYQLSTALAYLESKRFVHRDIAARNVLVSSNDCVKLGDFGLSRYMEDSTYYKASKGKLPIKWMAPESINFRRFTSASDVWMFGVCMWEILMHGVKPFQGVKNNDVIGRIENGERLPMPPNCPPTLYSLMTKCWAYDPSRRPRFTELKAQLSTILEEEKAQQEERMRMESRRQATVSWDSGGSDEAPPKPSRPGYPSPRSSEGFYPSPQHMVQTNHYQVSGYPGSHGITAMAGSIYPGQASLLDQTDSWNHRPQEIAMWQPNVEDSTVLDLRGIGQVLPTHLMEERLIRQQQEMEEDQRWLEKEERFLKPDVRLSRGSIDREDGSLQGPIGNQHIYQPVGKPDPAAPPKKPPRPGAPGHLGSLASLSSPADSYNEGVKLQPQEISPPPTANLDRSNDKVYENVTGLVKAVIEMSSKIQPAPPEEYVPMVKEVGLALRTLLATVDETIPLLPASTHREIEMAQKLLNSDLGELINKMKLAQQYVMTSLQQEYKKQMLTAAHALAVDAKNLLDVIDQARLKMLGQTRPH
PLK1 PBD inh: Plk1 polo box domain binding inhibitors, primary screen, biochemical, fluorescence polarization; Plk1 PBD phosphopeptide binding; inhibition, %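 (tested at about 20 µM)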; actives 0.13% (n = 97,000); in the data active = inhibition above about 34%, passing the limit was not always enough
PLK1 inh: human PLK1 kinase inhibitors, primary screen, biochemical, TR-FRET | Serine/threonine-protein kinase PLK1 (Homo sapiens), P53350 | recombinant PLK1 kinase, TR-FRET peptide phosphorylation | inhibition, % at 10 µM | actives 0.53% (n = 97,000) | AID 619, 2007;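 active = inhibition of 50% or more in the single-concentration screen; inactive = inhibition below 50%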;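 also: 0% = DMSO max control and 100% = H-89 dihydrochloride min control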
* hit, by the source's call; nt = no result given; [ ] = another dose, or the depositor's remark.

SMILES	Rev-RRE block	Cav3 T inh	EphB4 ephrin blk	FAK inh	PLK1 PBD inh	PLK1 inh
O=C1[C@H](CC[C@H](O)c2ccc(F)cc2)[C@@H](c2ccc(O)cc2)N1c1ccc(F)cc1	nt	-4.1*	nt	nt	nt	nt
Fc1ccc(-n2c(Cc3ccccc3)nnc2SCc2nc(-c3cccs3)no2)cc1	4	-3.1	-4	3	-17	-9
CC(C)(C)NC(=O)C1CCCN(S(=O)(=O)c2cccc3cccnc23)C1 (centres undefined)	6	0.091	1	2	-38	62*
O=C(COc1ccc(Br)cc1)N1CCN(c2ccccc2)CC1	12	-3.3*	-4	-2	13	-11
Cc1cccc(Oc2nc(-c3ccccc3)cc(C)c2S(C)(=O)=O)c1C	5	-3.9*	-2	2	5	-5
O=C(O)CC(CCc1ccccc1)OC1OC(CO)C(O)C(O)C1O (centres undefined)	nt	1.3	nt	nt	nt	nt
CC(C)N(C(=O)CSc1nc2ccccc2n1Cc1ccccc1F)C(C)C	8	-9*	3	1	-9	-8
CSc1ccccc1NC(=O)CN(C1CCCCC1)S(C)(=O)=O	1	0.71	-5	-3	15	2
CCn1ncc(Br)c1C(=O)Nc1ccc(F)cc1F	4	-0.92	-3	-3	-11	-7
O=C(Nc1nnc(-c2ccccc2Cl)o1)c1ccc(S(=O)(=O)N2CCCCCC2)cc1	12	-7.1*	4	-2	20	-11
CCOc1ccc2[nH]c(=O)c(CN(Cc3cccs3)C(CC)c3nnnn3C(C)(C)CC)cc2c1 (centres undefined)	nt	-6.2*	nt	nt	nt	nt
COc1ccccc1N(CC(=O)NCc1ccccc1)C(=O)CCC(=O)Nc1cc(C)ccn1	3	-0.19	1	0	11	-6
CC1CCN(S(=O)(=O)c2ccc3ncn(CC(=O)N(C)Cc4ccccc4)c(=O)c3c2)CC1	1	-4.6*	-12	-2	32	-1
CC1CCN(C(=S)c2cn(Cc3ccccc3F)c3ccccc23)CC1	5	-6.5*	3	6	-10	-5
Fc1ccc(C(c2nnnn2Cc2ccccc2)N2CCSCC2)cc1 (centres undefined)	8	-1.6	3	1	4	-7
COc1ccc2nc(N3CCC(O)CC3)c(C#N)cc2c1	37*	0.091	-2	5	4	5
Cc1oc(-c2ccc(Cl)cc2)nc1CN1CCC(C(=O)NCc2cccs2)CC1	12	-7.5*	1	0	-3	-12
CCOC(=O)n1cc(-c2cnc(CNC(=O)C(C)(c3ccccc3)c3ccccc3)o2)c2ccccc21	nt	-0.42	nt	nt	nt	nt
O=C(Nc1cccc(C(F)(F)F)c1)/C(=C/c1ccco1)NC(=O)c1cccs1	11	nt	-4	-7	12	0
CCOc1ccc(C2=C/C(=C/c3cccnc3)C(=O)O2)cc1	111*[fluorescence artefact?]	-0.19	0	7	-27	-22
O=C(NC1CCCCC1)NC1CC2CCC(C1)N2Cc1nnnn1Cc1ccc2c(c1)OCO2 (centres undefined)	6	nt	4	0	-5	-13
OC1(c2cccc(C(F)(F)F)c2)CCN(Cc2nnnn2CCc2ccccc2)CC1	5	-5.6*	1	3	-19	-3
CCOc1ccc2nc(-c3ccccc3)nc(SCC(=O)Nc3ncc(C)s3)c2c1	10	-0.32	3	0	-27	-11
COc1ccc(S(=O)(=O)n2nc(OC(=O)c3cccs3)cc2NC(=O)c2cccs2)cc1	nt	-0.051	nt	nt	nt	nt
Cc1ccc(C2(C)NC(=O)N(CCOc3ccccc3)C2=O)cc1 (centres undefined)	-2	-3.3*	5	-8	16	-6
SMILES	Rev-RRE block	Cav3 T inh	EphB4 ephrin blk	FAK inh	PLK1 PBD inh	PLK1 inh
CCc1nc(NCCN)c(C#N)c2c1CSC(C)(C)C2	8	-0.073	-7	2	-11	0
CCc1cccc(NC(=O)CS(=O)Cc2nc(-c3ccc(C)cc3)oc2C)c1 (centres undefined)	12	-6.7*	2	-1	1	-4
O=C(Nc1ccc(Oc2ccccc2)cc1)C1CCN(c2c3c(nc4ncnn24)CCC3)CC1	-4	0.73	1	5	-22	-6
CCOc1ccc(C(O)C(CN2CCOCC2)c2ccccc2)cc1 (centres undefined)	1	0.66	-2	1	15	-12
CCCCOc1ccc(Br)cc1/C(C)=N/NC1=NCCN1	-8	-6.7*	-8	0	4	-4
O=C(O)c1ccccc1-c1ccc(/C=c2\sc3nc4cc(Br)cnc4n3c2=O)o1	99*[fluorescence artefact?]	nt	10	15	-12	-26
Cc1ccc(C)c(CN2CCCN(C(=O)Cn3ncc4c3-c3ccccc3OC4)C2)c1	6	-6*	8	3	-7	4
O=C(Nc1ccccc1N1CCOCC1)c1ccccc1NS(=O)(=O)c1ccc(F)c(F)c1	1	-4*	4	-5	-16	-6
COc1ccc(Cn2nnnc2C(C(C)C)N(Cc2ccco2)Cc2cccs2)cc1 (centres undefined)	9	-3.9*	5	-2	18	3
CCOC(=O)C(C)Sc1ncc(-c2ccc(Cl)cc2)cn1 (centres undefined)	11	-1.3	-10	1	9	-5
COc1cc2cc(C(c3nnnn3C(C)(C)C)N3CCC(C)CC3)c(=O)[nH]c2cc1OC (centres undefined)	8	0.19	-8	4	3	-26
COC(=O)C1(CC2CC(c3ccccc3)=NO2)CCN(C(=O)OC(C)(C)C)CC1 (centres undefined)	nt	-2.5	nt	nt	nt	nt
C=CCSC1=C(C#N)C(c2ccc(C(C)C)cc2)CC(=O)N1 (centres undefined)	10	-3.5*	-6	-5	9	-1
Cc1ccc(S(=O)(=O)Nc2cc(C(=O)Nc3cc(C)cc(C)c3)ccc2Cl)cc1	4	-5.3*	4	-4	-5	-16
CCCC[C@@H]1CCCO[C@@](C(=O)NCc2ccc(C)o2)(C(F)(F)F)C1	nt	0.059	nt	nt	nt	nt
CC1CCN(c2nc3c(c(=O)[nH]c(=O)n3C)n2Cc2ccccc2Cl)CC1	4	-4.5*	0	-3	-28	3
CC(=O)N1CCN=C1SCc1ccc(Br)cc1	5	-4.8*	-8	0	-12	-9
COc1ccc(-c2noc(CCC(=O)N(C)c3cccc(C)c3)n2)cc1	8	-5.8*	-1	3	-12	-14
Cc1oc(-c2ccc(Cl)cc2)nc1CN1CCCC(C(=O)N2CCN(C(=O)c3ccco3)CC2)C1 (centres undefined)	5	0.82	-2	2	-5	62*
CC(C)n1c(SCC(=O)Nc2ccccc2)nc2c1c(=O)n(C)c(=O)n2C	8	0.86	2	1	10	-11

From PubChem BioAssay
